Reference: the array DNA melting data of Ke et al. (doi:10.1101/2024.01.08.574731)

Legend:
[1] = folding enthalpy; higher = less favourable; fluorescence melt of hairpins on a sequencing array, two-state fit; settings: sodium 0.088 M
In short: (§1)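 Cy3 fluorescence of library hairpins on a sequenced MiSeq flow cell, with annealed Cy3 and quencher oligos, was imaged in 50 mM Na-HEPES pH 8.0, 25 mM NaCl in 2.5 °C steps up to 60 °C. Signals were normalised to pre-quench Cy3 and to control variants. Melting temperature and folding enthalpy came from bootstrapped two-state fits, inverse-variance combined over four replicates. Fitted temperatures were raised by 9.35 °C to match UV melts.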

[2] = melting temperature; fluorescence melt of hairpins on a sequencing array, two-state fit, raised by 9.35 °C to match UV melts; settings: sodium 0.088 M
In short: as §1

Sequence	folding enthalpy [1]	Tm [2]
GCGAGTGGAAACACTTGC ((.((((....)))).))	-39.2 kcal/mol	53.6 °C
GTATACGAAAGTATATAC ((((((....)))..)))	-14.4 kcal/mol	34.7 °C
GCGAGGCGTCGC ((((....))))	-14.7 kcal/mol	56.6 °C
GATCTTACGAAAGATC ((((((....))))))	-26.4 kcal/mol	39.4 °C
GATCCAGGGTGGATC ((((((...))))))	-31.5 kcal/mol	49.3 °C
GTACTACGAAAGTATTAC (((.(((....))).)))	-23.5 kcal/mol	32.8 °C
GATCGGGTGTCCGATC ((((((....))))))	-37.7 kcal/mol	58.3 °C
GTACCGCGAAAGCGTAC (((.(((....))))))	-14.1 kcal/mol	51.1 °C
GAGCCCGGAAACAGGCCC (.(((.(....).))).)	-8.46 kcal/mol	27.1 °C
GTGCTCGGAAACGGGCAC ((((.((....)).))))	-47 kcal/mol	61.4 °C
GCGGTATTCCGC ((((....))))	-30.6 kcal/mol	56.4 °C
GTGGGTGCGAAAGCACAC (((..(((....))))))	-17.5 kcal/mol	64.2 °C
GCAGTGGGAAACCACTAC (.(((((....))))).)	-12.9 kcal/mol	41.1 °C
GGGCTTGGAAACAGGCCC ((((.((....)).))))	-43.9 kcal/mol	59.1 °C
GTATGAGGAAACTCATAC (((((((....)))))))	-36.9 kcal/mol	54.6 °C
GGAGCCGGAAACGACCCC ((.(.((....)).).))	-15.5 kcal/mol	29.4 °C
GAGGCCACGAAAGTGCTC (((..(((....))))))	-10.9 kcal/mol	32 °C
GCGCATCGAAAGATCGC (((.(((....))))))	-37 kcal/mol	55.8 °C
GGCTTCGAAAGAACTGCC ((((((....)))..)))	-21.5 kcal/mol	36.7 °C
GGAGGACGAAAGTCATCC (((.(((....))).)))	-33.3 kcal/mol	61.4 °C
GATCCCACCGGGGATC ((((((....))))))	-32.3 kcal/mol	63.7 °C
GATCGTACTACGATC ((((((...))))))	-36.3 kcal/mol	56.5 °C
GATTGCGGAAACGCAGTC ((.((((....)))).))	-25.2 kcal/mol	49.6 °C

Sequence	folding enthalpy [1]	Tm [2]
GAACAGACGAAAGTCTTC (((..(((....))))))	-9.42 kcal/mol	25.6 °C
GTTTAGGGAAACCCAAAC ((((.((....)).))))	-24.7 kcal/mol	33.2 °C
GATCAGAGCACTGATC ((((((....))))))	-36.5 kcal/mol	49.3 °C
GTAAGCTCGAAAGAGTAC (((..(((....))))))	-12.2 kcal/mol	27 °C
GCTCCGCGAAAGCAGAGC ((((.((....)).))))	-31.6 kcal/mol	64 °C
GTCGAGGGAAACCTTGGC (.(.(((....))).).)	-21.8 kcal/mol	36 °C
GACAGAGCGAAAGCTGTC (((..(((....))))))	-18.3 kcal/mol	46.7 °C
GATCCCGAAAGGGTGATC ((((((....)))..)))	-16.1 kcal/mol	39.8 °C
GCGGTTTCCGC ((((...))))	-29.4 kcal/mol	60.5 °C
GCGCATGGAAACATGTGC ((.((((....)))).))	-36.5 kcal/mol	57.1 °C
GCGAATGTCGC ((((...))))	-17.6 kcal/mol	46.7 °C
GGCCTCCGAAAGGATGCC (((.(((....))).)))	-37.2 kcal/mol	56.5 °C
GGCCAGGGAAACCTGACC ((.((((....)))).))	-34.4 kcal/mol	48.3 °C
GAAGACGAAAGTCTGTTC ((((((....)))..)))	-13.7 kcal/mol	40 °C
GGACGCCCGAAAGGGTCC (((..(((....))))))	-16.2 kcal/mol	43.2 °C
GATCGGGGGCCGATC ((((((...))))))	-40.8 kcal/mol	54.9 °C
GATCTTTACGAAGATC ((((((....))))))	-32.2 kcal/mol	45.3 °C
GCACGGCGAAAGCAGGGC ((.(.((....)).).))	-36 kcal/mol	65.8 °C
GCGTTGCCACGC ((((....))))	-14.3 kcal/mol	53.8 °C
GGAGTCGAAAGACATCC ((((((....))).)))	-18.2 kcal/mol	42.8 °C
GATCAGCCGTCTGATC ((((((....))))))	-43.6 kcal/mol	51.6 °C
GTGCTACGAAAGTACCAC (((.(((....))).)))	-26 kcal/mol	37.8 °C
GCTTTCGAAAGAACAGC ((((((....))).)))	-23.7 kcal/mol	36.8 °C

Sequence	folding enthalpy [1]	Tm [2]
GCGTCTGGAAACAGGTGC ((..(((....)))..))	-28.3 kcal/mol	41.8 °C
GGAAGCGAAAGCTATCC ((((((....))).)))	-14.6 kcal/mol	40.9 °C
GCAGGACCGAAAGGTTGC (((..(((....))))))	-20.7 kcal/mol	44.8 °C
GTCTCCTCGAAAGAGGAC (((..(((....))))))	-9.88 kcal/mol	32 °C
GTAACCGAAAGGTGTAC ((((((....))).)))	-19.5 kcal/mol	41.3 °C
GATGGTGGAAACATCATC ((((.((....)).))))	-28.1 kcal/mol	46.1 °C
GAATCGCGAAAGCGTTTC (((.(((....))).)))	-21.9 kcal/mol	46.2 °C
GATCGACACTCGATC ((((((...))))))	-30.9 kcal/mol	49.9 °C
GTAAACGCGAAAGCGTAC (((..(((....))))))	-8.26 kcal/mol	35 °C
GCGTGATTACGC ((((....))))	-22.2 kcal/mol	52.5 °C
GCTCAAGAAATTGAGC ((((((....))))))	-34.1 kcal/mol	55.3 °C
GCAAGAGGAAACTCCTGC (((.(((....))).)))	-18.2 kcal/mol	35.2 °C
GAAGGCCCGAAAGGGTTC (((..(((....))))))	-17.4 kcal/mol	25.5 °C
GATCGGCGGTCCGATC ((((((....))))))	-43.3 kcal/mol	55.5 °C
GATCTCTCGCGAGATC ((((((....))))))	-42.2 kcal/mol	51.4 °C
GCAGGGCGAAAGCTTTGC (((..((....))..)))	-19.8 kcal/mol	50.7 °C
GCCAATCGAAAGATGGC (((.(((....))))))	-35.5 kcal/mol	55.4 °C
GATCGGTCCGCCGATC ((((((....))))))	-42.5 kcal/mol	60.1 °C
GCTAACGGAAACGTTAGC (((((((....)))))))	-47.9 kcal/mol	66.2 °C
GTATGTCCGAAAGGATAC (((..(((....))))))	-16.3 kcal/mol	26.8 °C
GCAATACGAAAGTATGC (((.(((....))))))	-29.4 kcal/mol	50.6 °C
GGCGTTACGAAAGTAGCC (((..(((....))))))	-39.7 kcal/mol	55 °C
GGCCACGAAAGTGGGGCC ((((((....)))..)))	-14.2 kcal/mol	60.3 °C

Sequence	folding enthalpy [1]	Tm [2]
GGAGGCGAAAGCCAGTCC ((((((....)))..)))	-10.6 kcal/mol	34.1 °C
GGTTTCGGAAACGGAATC (.((.((....)).)).)	-20.8 kcal/mol	33.4 °C
GCGATCGAAAGATGGCGC ((((((....)))..)))	-34.8 kcal/mol	53.2 °C
GATCGCGGAAACACGATC (((((.(....).)))))	-30.7 kcal/mol	48.6 °C
GGGGGTGGAAACACTCCC (((.(((....))).)))	-37.6 kcal/mol	56.5 °C
GCCTACGGAAACGCAAGC ((.(.((....)).).))	-11.9 kcal/mol	26.9 °C
GAGTGGGGAAACTCACTC (((((.(....).)))))	-40.9 kcal/mol	49.2 °C
GGATGACGAAAGTCGTCC (((.(((....))).)))	-38.4 kcal/mol	64.5 °C
GTAGTCGAAAGACGTTAC ((((((....)))..)))	-12.2 kcal/mol	35 °C
GGATCCCGAAAGGGTTCC (((.(((....))).)))	-29.8 kcal/mol	54.3 °C
GCAGCACCGAAAGGTTGC (((..(((....))))))	-14 kcal/mol	43.9 °C
GCCTTGCGAAAGCGATGC ((.(.((....)).).))	-11.3 kcal/mol	47.4 °C
GGACACGAAAGTGCTTCC ((((((....)))..)))	-20.4 kcal/mol	40.4 °C
GGGAACTCGAAAGAGCCC (((..(((....))))))	-20.3 kcal/mol	37.8 °C
GGAAAGGGAAACCTCTCC (((.(((....))).)))	-14.8 kcal/mol	33 °C
CGCTTCCGGAAACGGGCG (((..(((....))))))	-23.4 kcal/mol	40 °C
GCTAGCGAAAGCTCTAGC ((((((....)))..)))	-15.3 kcal/mol	38.5 °C
GACGTAGGAAACTACGCC (.(((((....))))).)	-16.6 kcal/mol	43.6 °C
GTAGATGGAAACATTTAC (((.(((....))).)))	-17.3 kcal/mol	32.1 °C
GACATCGCGAAAGCGGTC (((..(((....))))))	-11.6 kcal/mol	34.8 °C
GAAAACGAAAGTTTTTC ((((((....))).)))	-17.8 kcal/mol	42.1 °C
GCCCACGAAAGTGTGGC ((((((....))).)))	-30.2 kcal/mol	62.4 °C
GATACCGGAAACGATATC ((((.((....)).))))	-25.8 kcal/mol	34.8 °C
